Bioassay records deposited in PubChem by Johns Hopkins Ion Channel Center.
Hits are enriched below; roughly 2.3% of the tested compounds scored in any of these assays.
TRPC6 inh = mouse TRPC6 channel inhibitors, primary screen, cell-based, HEK293, membrane potential dye | B-score at 10 µM | actives 1.1% (n = 310,000) | ACh-evoked depolarization; stronger effect = lower value | AID 2553, 2010;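 active = B-score under library mean minus 3 SD, initial fluorescence not abnormally high, positive integrated signal ratio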;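 also: B-score derived from integrated fluorescence ratio over the kinetic read; more negative B-score means stronger inhibition of depolarization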
Target sequence (Q61143 whole entry, looked up): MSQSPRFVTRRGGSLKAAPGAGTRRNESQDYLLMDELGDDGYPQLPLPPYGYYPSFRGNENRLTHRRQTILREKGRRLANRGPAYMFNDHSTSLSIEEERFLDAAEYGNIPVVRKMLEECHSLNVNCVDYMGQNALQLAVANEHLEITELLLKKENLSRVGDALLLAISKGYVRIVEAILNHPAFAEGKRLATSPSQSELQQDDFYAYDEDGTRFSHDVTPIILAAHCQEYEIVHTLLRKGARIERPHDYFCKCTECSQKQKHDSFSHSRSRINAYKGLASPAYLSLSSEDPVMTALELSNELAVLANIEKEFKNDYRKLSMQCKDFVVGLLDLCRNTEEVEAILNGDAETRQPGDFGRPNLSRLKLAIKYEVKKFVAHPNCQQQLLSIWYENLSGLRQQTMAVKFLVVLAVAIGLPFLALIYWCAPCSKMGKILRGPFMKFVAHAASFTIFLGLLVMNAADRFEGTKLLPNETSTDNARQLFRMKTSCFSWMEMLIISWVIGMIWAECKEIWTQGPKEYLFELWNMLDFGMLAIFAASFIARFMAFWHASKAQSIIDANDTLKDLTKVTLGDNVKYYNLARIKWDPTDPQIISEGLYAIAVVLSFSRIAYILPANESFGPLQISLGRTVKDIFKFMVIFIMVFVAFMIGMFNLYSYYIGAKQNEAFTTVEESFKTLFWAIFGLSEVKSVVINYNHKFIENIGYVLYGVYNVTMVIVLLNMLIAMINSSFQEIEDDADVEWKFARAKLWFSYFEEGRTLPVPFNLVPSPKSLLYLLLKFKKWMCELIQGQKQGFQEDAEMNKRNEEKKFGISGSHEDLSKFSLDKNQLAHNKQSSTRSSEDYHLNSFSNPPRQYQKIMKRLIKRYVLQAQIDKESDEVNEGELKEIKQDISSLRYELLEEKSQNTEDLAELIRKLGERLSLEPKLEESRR
TRPC4 inh = inhibitors of mouse TRPC4 channel, primary screen, Fluo4 calcium, HEK293 TRPC4beta/mu-opioid cells | AID 2247, 2010 | Short transient receptor potential channel 4 (Mus musculus), Q9QUQ5 | DAMGO-evoked Fluo4 calcium flux; stronger effect = lower value | B-score at 10 µM | actives 0.39% (n = 300,000);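 active = B-score over 3 SD under the library average, no early fluorescence shift, positive overall ratio signal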
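Assay system: HEK293 cells with stable TRPC4beta plus mu-opioid receptor expression; Probe or stimulus: DAMGO in two steps, submaximal then maximal; Dosing: single-point compound dosing; Measured by: Fluo4 calcium-dye fluorescence, kinetic read; Read-out basis: B score from integrated Fluo4 fluorescence ratio.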
TRPC4 agonist = activators of mouse TRPC4 channel, primary screen, Fluo4 calcium, HEK293 TRPC4beta/mu-opioid cells; Fluo4 calcium fluorescence; stronger effect = higher value; B-score at 10 µM; actives 0.49% (n = 310,000);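 active = B-score above 5 SD of library B-scores, and initial fluorescence ratio not above library mean plus 5 SD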;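 also: positive B-score marks a calcium rise read as TRPC4 activation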
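Assay system: HEK293 stable line with TRPC4beta plus mu-opioid receptor; schedule: 45 min room-temperature Fluo4 loading, 110 s read; technique: kinetic Fluo4 calcium fluorescence; evaluation: integrated baseline-normalised fluorescence ratio, converted to per-well B score; controls: buffer (low) and maximal DAMGO (high)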
TRPC4 potent = positive allosteric modulators of TRPC4, primary screen, cell-based, mouse TRPC4beta, HEK293 mu-opioid, Fluo-4 calcium; AID 2227, 2009; Short transient receptor potential channel 4 (Mus musculus), Q9QUQ5; B-score at 10 µM; actives 0.42% (n = 310,000); DAMGO EC20, Fluo-4 Ca2+ flux; stronger effect = higher value;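 active = B-score of calcium response area above 5 SD of library B-scores, with initial fluorescence ratio within 5 SD of library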
TRPC6 act = mouse TRPC6 channel activators, primary screen, cell-based, HEK293, membrane potential dye; Short transient receptor potential channel 6 (Mus musculus), Q61143; HEK293-TRPC6 membrane potential dye fluorescence; stronger effect = higher value; B-score at 10 µM; actives 0.13% (n = 310,000);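 active = B-score of the integrated fluorescence ratio above library mean plus 3 SD, and starting fluorescence ratio within library mean plus 5 SD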;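 also: higher score means more depolarization so channel activation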
TRPC4 spec 2 = mouse TRPC4 off-target activity of TRPC6 inhibitors, second screen | inhibition, % at 10 µM | actives 42% (n = 920) | AID 2776 | HEK293 TRPC4/MOR, membrane potential dye fluorescence; channel activated by saturating DAMGO dose | shares compounds with TRPC6 inh;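 active = compounds whose fluorescence signal differed from control wells by over 3 SD, either direction, in both duplicate plates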
TRPC4 spec = mouse TRPC4 modulation by TRPC6 hits, confirmation, selectivity assay for TRPC6 inhibitor project, cell-based, HEK293 TRPC4/mu-opioid, membrane potential dye; shares compounds with TRPC6 inh; membrane potential fluorescence; activity change, negative = inhibition, % at 10 µM; actives 61% (n = 920); AID 2777, 2010;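 active = rise or fall in signal beyond 3 SD of buffer-only wells in both replicate plates, either sign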;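 also: integrated kinetic ratio of fluorescence range over baseline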
HEK293 MPD ctr 2-1 = nonspecific membrane potential effects, parental HEK293, confirmation, counter-screen for TRPC6 inhibitor project, cell-based, second counter screen | parental HEK293 membrane potential dye fluorescence; maximal acetylcholine challenge after compound addition | shares compounds with TRPC6 inh | actives 31% (n = 920) | signal change vs control, % at 10 µM;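 active = membrane potential signal moving either way by over 3 SD of the maximum-effect control, in both duplicate plates, meaning non-specific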
HEK293 MPD ctr-1 = membrane potential modulation in parental HEK293, confirmation, counter-screen for TRPC6 inhibitor project, cell-based; AID 2780, 2010; shares compounds with TRPC6 inh; membrane potential signal change, % at 10 µM; parental HEK293 membrane potential dye fluorescence; actives 60% (n = 920);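 active = membrane potential signal shifting up or down by more than 3 SD of buffer-only wells, on both duplicate plates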
HEK293 MPD ctr-2 = parental HEK293 membrane potential modulation, confirmation, counter-screen for TRPC6 modulator project, cell-based. shares compounds with TRPC6 inh. membrane potential dye fluorescence. membrane potential signal change, % at 10 µM. actives 51% (n = 2,400). AID 488924, 2010;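 active = membrane potential signal moves up or down beyond 5 SD from buffer-only wells, on both duplicate plates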
HEK293 MPD ctr 2-2 = parental HEK293 nonspecific activity of TRPC6 modulators, second screen. shares compounds with TRPC6 inh. membrane potential dye fluorescence; after compound, maximal acetylcholine stimulation. inhibition, % at 10 µM. actives 14% (n = 2,400). AID 488926;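 active = membrane potential signal drops by more than 5 SD from the mean control signal, in both duplicate plates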
TRPC4 ctr mod = TRPC4 modulation by TRPC6 hit compounds, confirmation, selectivity assay for TRPC6 modulator project, cell-based, HEK293 TRPC4/mu-opioid, membrane potential dye, mouse | percent change from control (negative = decrease, positive = increase), % at 10 µM | shares compounds with TRPC6 inh | AID 488927, 2010 | membrane potential fluorescence | actives 69% (n = 2,400);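 active = membrane potential signal moved up or down beyond 5 SD of buffer control wells, in both duplicate plates, actives on both sides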
TRPC4 ctr inh 2 = second selectivity test of TRPC6 modulators against mouse TRPC4 | shares compounds with TRPC6 inh | HEK293 TRPC4/mu-opioid, membrane potential dye fluorescence; stimulated with maximal-effect DAMGO | inhibition, % at 10 µM | actives 55% (n = 2,400) | AID 488928;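 active = drop in membrane potential signal beyond 5 SD of the control wells in both duplicate plates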;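 also: TRPC4 counter screen for TRPC6 hits run under conditions tuned for TRPC6 not TRPC4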
TRPC6 block conf = mouse TRPC6 channel inhibitors, confirmation, HEK293 cells, membrane potential dye, duplicate. shares compounds with TRPC6 inh. ACh-evoked depolarization. inhibition, % at 10 µM. actives 43% (n = 3,300);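 active = fluorescence ratio falls more than 5 SD below the full-stimulation control mean, in both duplicate runs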;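 also: integrated fluorescence ratio of peak minus minimum over baseline after agonist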
TRPC6 act confirm = mouse TRPC6 channel activators, confirmation, HEK293 cells, membrane potential dye, duplicate; shares compounds with TRPC6 inh; HEK293-TRPC6 membrane potential dye fluorescence, FDSS; activation, % at 10 µM; actives 11% (n = 2,800);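 active = ratio signal rise beyond 5 SD above unstimulated control wells' mean, seen in both duplicate runs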
Numbers stand for hits.

Results for Cc1ccc(NC(=O)/C=C/c2ccc3c(c2)OCO3)cc1S(=O)(=O)N1CCOCC1 ?
TRPC6 inh: inactive; TRPC4 inh: inactive; TRPC4 agonist: inactive; TRPC4 potent: inactive; TRPC6 act: inactive

How did COc1ccc([N+](=O)[O-])cc1N(CC(O)CN(CC(C)C)CC(C)C)S(=O)(=O)c1ccccc1 (stereo not given) do in these assays?
TRPC6 inh: inactive; TRPC4 inh: inactive; TRPC4 agonist: inactive; TRPC4 potent: inactive; TRPC6 act: inactive

Results for N=c1c2c(ncn1Cc1ccco1)Oc1ccc3ccccc3c1C2c1ccccc1 (stereo not given) ?
TRPC6 inh: inactive; TRPC4 inh: inactive; TRPC4 agonist: inactive; TRPC4 potent: inactive; TRPC6 act: inactive

How did O=C(Nc1cccc(NC(=O)C2CCCO2)c1)c1ccco1 (stereo not given) do in these assays?
TRPC6 inh: inactive; TRPC4 inh: inactive; TRPC4 agonist: inactive; TRPC4 potent: inactive; TRPC6 act: inactive

Results for Cc1ccc(NC(=O)[C@@H](CC(C)C)NC(=O)[C@@H]2Cc3ccccc3CN2)cc1 ?
TRPC6 inh: -5.1; TRPC4 inh: inactive; TRPC4 agonist: inactive; TRPC4 potent: inactive; TRPC6 act: inactive; HEK293 MPD ctr-2: inactive; HEK293 MPD ctr 2-2: inactive; TRPC4 ctr mod: inactive; TRPC4 ctr inh 2: 46%; TRPC6 block conf: 66%; TRPC6 act confirm: inactive

Results for COc1ccc(C2C(C(C)=O)=C(O)C(=O)N2c2ccc(O)cc2)cc1 (stereo not given) ?
TRPC6 inh: inactive; TRPC4 inh: inactive; TRPC4 agonist: inactive; TRPC4 potent: inactive; TRPC6 act: inactive

What do the screens show for `CCN(CC)CCNC(=O)c1ccc(NC(=O)c2ccc(Cl)c(S(=O)(=O)N3CCCCCC3)c2)cc1`?
TRPC6 inh: -6; TRPC4 inh: inactive; TRPC4 agonist: inactive; TRPC4 potent: inactive; TRPC6 act: inactive; HEK293 MPD ctr-2: 113%; HEK293 MPD ctr 2-2: 76%; TRPC4 ctr mod: 12%; TRPC4 ctr inh 2: inactive; TRPC6 block conf: 42%

What do the screens show for `O=C(CNC(=O)c1ccco1)OCC(=O)c1ccc(Br)cc1`?
TRPC6 inh: -5.3; TRPC4 inh: inactive; TRPC4 agonist: inactive; TRPC4 potent: inactive; TRPC6 act: inactive; HEK293 MPD ctr-2: inactive; HEK293 MPD ctr 2-2: inactive; TRPC4 ctr mod: inactive; TRPC4 ctr inh 2: inactive; TRPC6 block conf: inactive; TRPC6 act confirm: inactive

What do the screens show for `CCOC(=O)c1c(CSc2ccccc2)n(C)c2cc(Br)c(OC)c(O)c12`?
TRPC6 inh: inactive; TRPC4 inh: inactive; TRPC4 agonist: inactive; TRPC4 potent: inactive; TRPC6 act: inactive

Results for O=C(c1ccncc1)N1N=C(C2CCCCC2)CC1(O)C(F)(F)F (stereo not given) ?
TRPC6 inh: -5.8; TRPC4 inh: inactive; TRPC4 agonist: inactive; TRPC4 potent: inactive; TRPC6 act: inactive; HEK293 MPD ctr-2: inactive; HEK293 MPD ctr 2-2: inactive; TRPC4 ctr mod: inactive; TRPC4 ctr inh 2: inactive; TRPC6 block conf: inactive; TRPC6 act confirm: inactive

What do the screens show for `Nc1c2c(nc3ccccc13)N(c1ccccc1)CC2`?
TRPC6 inh: -7.96; TRPC4 inh: -6; TRPC4 agonist: inactive; TRPC4 potent: inactive; TRPC6 act: inactive; HEK293 MPD ctr-2: -129.5%; HEK293 MPD ctr 2-2: inactive; TRPC4 ctr mod: -40.5%; TRPC4 ctr inh 2: 85.0%; TRPC6 block conf: 47.5%; TRPC6 act confirm: inactive

How did COc1ccc(S(=O)(=O)NCc2cccnc2)cc1C do in these assays?
TRPC6 inh: inactive; TRPC4 inh: inactive; TRPC4 agonist: inactive; TRPC4 potent: inactive; TRPC6 act: inactive

How did CC(=O)NCCc1nc2cc(NC(=O)COc3cccc(C)c3)ccc2n1C do in these assays?
TRPC6 inh: inactive; TRPC4 inh: inactive; TRPC4 agonist: inactive; TRPC4 potent: inactive; TRPC6 act: inactive

How did COCCN(C(=O)Cn1nnc2ccccc21)C(C(=O)NC1CCCCC1)c1ccc(OC)cc1OC (stereo not given) do in these assays?
TRPC6 inh: inactive; TRPC4 inh: inactive; TRPC4 agonist: inactive; TRPC4 potent: inactive; TRPC6 act: 38; HEK293 MPD ctr-2: 818%; HEK293 MPD ctr 2-2: 173%; TRPC4 ctr mod: 163%; TRPC4 ctr inh 2: inactive; TRPC6 act confirm: 354%
